Source: ChEMBL document CHEMBL4680238, “Novel octapeptide-DTX prodrugs targeting MMP-7 as effective agents for the treatment of colorectal cancer with lower systemic toxicity” (Eur J Med Chem, 2020)

How the values were obtained:
SW-620 = assay: Cytotoxicity against human SW-620 cells assessed as reduction in cell viability after 72 hrs by MTT assay; assay type: functional, cell-based; details: SW-620, 72 h
Summary of the method: (§1)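 Cells seeded at 5000/well and precultured 1 day. HCT116 grown in McCoy's 5A + 10% FBS; SW620 and HEK293 in DMEM + 10% FBS; CCD18Co in DMEM + 15% FBS. Compounds from 0.1 M DMSO stocks were tested at 10^-10 to 10^-4 mol/L in sixplicate: HCT116 and HEK293 for 48 h, SW620 and CCD18Co for 72 h, at 37 °C, 5% CO2. MTT (5 mg/mL) added for 4 h, then A570 read; IC50 estimated.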

HCT-116 [1] = assay: Cytotoxicity against human HCT-116 cells assessed as reduction in cell viability after 48 hrs by MTT assay; assay type: functional, cell-based; details: HCT-116, 48 h; summary of the method: as §1
CCD-18Co = assay: Cytotoxicity against human CCD-18Co cells assessed as reduction in cell viability after 72 hrs by MTT assay; assay type: cell-based; summary of the method: as §1
HEK293 = assay: Cytotoxicity against HEK293 cells assessed as reduction in cell viability after 48 hrs by MTT assay; assay type: cell-based; details: Homo sapiens, HEK293, 48 h; summary of the method: as §1
HCT-116 [2] = assay: Antitumour activity against human HCT-116 cells xenografted in BALB/c nude mouse assessed as tumour growth inhibition at 5 mg/kg, ip administered once for every 7 days for 14 days relative to control; assay type: functional; details: HCT-116, ip, 336 h, time 14 day, read-out: TGI
Summary of the method: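 Male BALB/c nude mice received s.c. HCT116 cells (2 × 10^6 in 0.2 mL PBS). Once tumours reached 100-200 mm3, mice were randomized into groups of six. Dosing was ip, 0.1 mL/10 g, once every 7 days, in DMSO 0.5%/castor oil 5%/ethanol 5%/saline 89.5%; vehicle controls got solvent. Caliper volume V = L×W²×0.52 read every 2-3 days. Tumours excised and weighed on day 14.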

[3] = Toxicity in BALB/c nude mouse xenografted with human HCT-116 cells assessed as reduction in body weight at 5 mg/kg, ip administered once for every 7 days for 14 days relative to control; assay type: organism-based; design: scale not given: the % may be the effect or the level left; details: in vivo, 336 h, time 14 day
Summary of the method: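 HCT116 s.c. xenografts in male BALB/c nude mice, n = 6 per group. Dosing was ip once every 7 days for 2 weeks in DMSO/castor oil/ethanol/saline; vehicle controls got solvent. Body weight recorded every other day or every three days. Weight loss taken at day 14. Mean ± SD.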

[4] = Toxicity in BALB/c nude mouse xenografted with human HCT-116 cells assessed as necrosis in liver at 5 mg/kg, ip administered once for every 7 days for 14 days by H and E staining based assay; assay type: organism-based; details: in vivo, 336 h, time 14 day
Summary of the method: (§2)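 At the end of the 14-day ip xenograft study (HCT116, BALB/c nude), heart and liver were collected from vehicle and molar-equivalent dose groups. Tissues fixed in 10% formalin in PBS and stained with H&E. Liver examined at 400×, heart at 100×.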

[5] = Toxicity in BALB/c nude mouse xenografted with human HCT-116 cells assessed as disordered myocardial fiber in heart at 5 mg/kg, ip administered once for every 7 days for 14 days by H and E staining based assay; assay type: organism-based; details: in vivo, 336 h, time 14 day; summary of the method: as §2
[6] = Toxicity in BALB/c nude mouse xenografted with human HCT-116 cells assessed as inflammatory cell invasion in heart at 5 mg/kg, ip administered once for every 7 days for 14 days by H and E staining based assay; assay type: organism-based; details: in vivo, 336 h, time 14 day; summary of the method: as §2

CC(=O)O[C@@]12CO[C@@H]1C[C@H](O)[C@@]1(C)C(=O)[C@H](O)C3=C(C)[C@@H](OC(=O)[C@H](O)[C@@H](NC(=O)OC(C)(C)C(F)(F)F)c4ccccc4)C[C@@](O)([C@@H](OC(=O)c4cccc(F)c4)[C@H]21)C3(C)C
IC50 (SW-620): 280 nM
IC50 (HCT-116 [1]): 0.1 nM
IC50 (CCD-18Co): 17100 nM
IC50 (HEK293): 360 nM
inhibition in vivo at 5 mg/kg (HCT-116 [2]): 41.9%
Activity [3]: 9.5%
Activity [4]: Toxic
Activity [5]: Toxic
Activity [6]: Toxic
